Numbering of substitutions follows the chain as printed. Like-named read-outs stand apart in the source and are kept apart here. One block for each compound: values may come before it.
Assays:
[1] = cited from earlier work
[2] = molecular target: T1, Y537S ERα-SRC3 interaction (Homo sapiens, UniProt P03372, Y537S); test: cell-based; format: cell-based; conditions: for IC50: 1 nM E2, 48 h
T1 sequence (P03372 1-595 Y537S): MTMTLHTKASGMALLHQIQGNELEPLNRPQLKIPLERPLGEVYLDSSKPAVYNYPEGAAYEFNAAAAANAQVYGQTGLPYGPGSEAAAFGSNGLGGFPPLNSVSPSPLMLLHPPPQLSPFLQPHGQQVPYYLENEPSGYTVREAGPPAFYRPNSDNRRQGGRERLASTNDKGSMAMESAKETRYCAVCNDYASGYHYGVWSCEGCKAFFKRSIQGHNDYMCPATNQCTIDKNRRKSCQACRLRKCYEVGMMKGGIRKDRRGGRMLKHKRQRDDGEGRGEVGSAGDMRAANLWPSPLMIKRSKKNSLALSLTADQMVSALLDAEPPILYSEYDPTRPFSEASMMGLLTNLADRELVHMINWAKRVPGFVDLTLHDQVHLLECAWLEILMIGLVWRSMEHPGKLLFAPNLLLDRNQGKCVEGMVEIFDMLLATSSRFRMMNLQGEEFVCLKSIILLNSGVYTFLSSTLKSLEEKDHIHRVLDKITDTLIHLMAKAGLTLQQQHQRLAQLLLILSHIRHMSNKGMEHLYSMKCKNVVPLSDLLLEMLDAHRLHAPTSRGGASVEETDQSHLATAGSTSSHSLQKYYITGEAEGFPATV

endometrium = test: Uterine SERM agonist study; format: in vivo, BALB/c mice; conditions: ovariectomized mice, three days of treatment, with and without E2
Outline: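 Adult ovariectomized BALB/c mice were randomized to 8 groups and dosed once daily for 3 consecutive days. Treatments: vehicle (0.2% Tween 80/0.5% CMC); E2 (0.1 mL of 0.1 µg/mL in 95% cottonseed oil/5% ethanol); test compound 50 mg/kg orally; reference SERM 50 mg/kg in vehicle; reference SERD 25 mg/kg in cottonseed oil/ethanol. Each active arm was run ± E2. Uteri were weighed, formalin-fixed, embedded and H&E-stained.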

[3] = system: heterozygous, luciferase-tagged Y537S ESR1 MCF7 xenograft; test: Comparative murine xenograft study T6I-29-1A vs ICI; format: in vivo, NOD/SCID mice
WT ERα-SRC3 interaction = molecular target: T2, WT ERα-SRC3 interaction (Homo sapiens, UniProt P03372); test: cell-based; conditions: 1 nM E2, 48 h
T2 sequence (P03372 1-595): T1 sequence (P03372 1-595 Y537S) with S537Y

[4] = difference between WT-SRC3 and Y537S-SRC3
[5] = 25 mg/kg, T6I-29-1A IP five times per week, ICI SC once per week, vs vehicle

Compound: CC/C(=C(\c1ccccc1)c1ccc(OCCN(C)C)cc1)c1ccccc1 [tamoxifen]
protein binding [1]: greater than 98%

Compound: C[C@]12CC[C@@H]3c4ccc(O)cc4C[C@@H](CCCCCCCCC[S+]([O-])CCCC(F)(F)C(F)(F)F)[C@H]3[C@@H]1CC[C@@H]2O (stereo partly shown) [ICI, fulvestrant]
endometrium thickness (endometrium): diminished the thickness
tumor bioluminescent signal (IVIS) vs vehicle ([3]; 25 mg/kg SC once per week): no significant difference in bioluminescent signal
final uterine weights ([3]; 25 mg/kg, T6I-29-1A IP five times per week, ICI SC once per week): significantly decreased final uterine weights
survival [3, 5]: significantly prolonged
tumor growth (digital caliper) [3, 5]: significantly blunted tumor growth
ER target gene expression in tumors (RT-qPCR) ([3]; no significance noted): heightened

Compound: C[C@@H]1Cc2c(ccc3[nH]ncc23)[C@@H](c2ccc(NC3CN(CCCF)C3)cn2)N1CC(F)(F)F [Cam, camizestrant]
ΔIC50 [2]: 44.67

Compound: C[C@@H]1Cc2c([nH]c3ccccc23)[C@@H](c2c(F)cc(NC3CN(CCCF)C3)cc2F)N1CC(F)(F)CO [Gir, giredestrant]
IC50 (WT ERα-SRC3 interaction; WT-SRC3 IC50 ± StDev): 0.68 ± 0.25 nM
IC50 (WT ERα-SRC3 interaction; WT-SRC3 Log(IC50) ± StDev): 0.676 nM
IC50 ([2]; Y537S-SRC3 IC50 ± StDev): 47.6 ± 11.4 nM
IC50 ([2]; Y537S-SRC3 Log(IC50) ± StDev): 47.9 nM
ΔIC50 [2, 4]: 46.95

Next, values leading:

ΔIC50 [2, 4]: 9.59
Compound: Oc1ccc2c(c1)CC[C@H](c1ccccc1)[C@@H]2c1ccc(OCCN2CCCC2)cc1 [Laso, lasofoxifene]

endometrium thickness (endometrium): significantly increased width
Compound: CC/C(=C(\c1ccc(O)cc1)c1ccc(OCCN(C)C)cc1)c1ccccc1 [Compound 4OHT, 4-hydroxytamoxifen]

ΔIC50 [2, 4]: 3560.03
Compound: CCNCCc1ccc(CN(CC)c2cc(OC)ccc2[C@@H]2CCc3cc(O)ccc3C2)cc1 [Rad1901, elacestrant]

Reference: PMC11742495 (Breast Cancer Research : BCR, 2025)
